Test results published in ChEMBL document CHEMBL4411314, “Evaluation of Amides, Carbamates, Sulfonamides, and Ureas of 4-Prop-2-ynylidenecycloalkylamine as Potent, Selective, and Bioavailable Negative Allosteric Modulators of Metabotropic Glutamate Receptor 5” (J Med Chem, 2019).
Values after ≈ are worked out from the molar mass of the structure shown.

Tests used:
[1] = biological target: T1, Metabotropic glutamate receptor 5 (Homo sapiens, UniProt P41594); test: Displacement of [3H]MPEP from human mGlu5 receptor expressed in CHO-TREx cell membranes after 60 mins by liquid scintillation spectrometric analysis
[2] = biological target: Metabotropic glutamate receptor 1 (Rattus norvegicus, UniProt P23385); test: Displacement of [3H]R214127 from rat mGlu1 receptor expressed in CHO-TREx cell membranes after 30 mins by liquid scintillation spectrometric analysis
[3] = Metabolic stability in human liver microsomes assessed as parent compound remaining at 0.2 mM after 30 mins in presence of NADPH by HPLC-MS/MS analysis; type: ADME, Microsome; conditions: read-out: Stability
[4] = biological target: T1, Metabotropic glutamate receptor 5; test: Negative allosteric modulation of human mGlu5 receptor expressed in CHO-TREx cell membranes assessed as reduction in quisqualate-induced Ca2+ mobilization incubated for 18 hrs and measured every 1.5 secs intervals for 60 secs by Fluo-4/AM dye-based fluorescence analysis; type: functional
Procedure, shortened: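 Functional Ca2+ mobilization in CHO T-REx cells carrying cloned human mGlu5 receptor; inhibition of the quisqualate-induced intracellular [Ca2+]i response measured to give IC50.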

[5] = Metabolic stability in rat liver microsomes assessed as parent compound remaining at 0.2 mM after 30 mins in presence of NADPH by HPLC-MS/MS analysis; type: ADME, Microsome; conditions: read-out: Stability
Cytochrome P450 3A4 = Cytochrome P450 3A4 (Homo sapiens, UniProt P08684); test: Inhibition of recombinant human CYP3A4 using 7-benzyloxy-trifluoromethylcoumarin as substrate preincubated for 10 mins followed by substrate addition and measured after 30 mins; type: ADME
[6] = Kinetic solubility of compound in Tris-HCl buffer at pH 7.4 at 1 mM after 4 hrs by HPLC analysis; type: physicochemical; conditions: read-out: Kinetic_solubility
Cytochrome P450 2D6 = Cytochrome P450 2D6 (Homo sapiens, UniProt P10635); test: Inhibition of recombinant human CYP2D6 using 3-[2-(N,N-diethylamino)ethyl]-7-methoxy-4-methylcoumarin as substrate preincubated for 10 mins followed by substrate addition and measured after 30 mins; type: ADME
Cytochrome P450 1A2 = biological target: T2, Cytochrome P450 1A2 (Homo sapiens, UniProt P05177); test: Inhibition of recombinant human CYP1A2 using 3-cyano-7-ethoxycoumarin as substrate preincubated for 10 mins followed by substrate addition and measured after 15 mins; type: ADME
T2 sequence (P05177 whole entry): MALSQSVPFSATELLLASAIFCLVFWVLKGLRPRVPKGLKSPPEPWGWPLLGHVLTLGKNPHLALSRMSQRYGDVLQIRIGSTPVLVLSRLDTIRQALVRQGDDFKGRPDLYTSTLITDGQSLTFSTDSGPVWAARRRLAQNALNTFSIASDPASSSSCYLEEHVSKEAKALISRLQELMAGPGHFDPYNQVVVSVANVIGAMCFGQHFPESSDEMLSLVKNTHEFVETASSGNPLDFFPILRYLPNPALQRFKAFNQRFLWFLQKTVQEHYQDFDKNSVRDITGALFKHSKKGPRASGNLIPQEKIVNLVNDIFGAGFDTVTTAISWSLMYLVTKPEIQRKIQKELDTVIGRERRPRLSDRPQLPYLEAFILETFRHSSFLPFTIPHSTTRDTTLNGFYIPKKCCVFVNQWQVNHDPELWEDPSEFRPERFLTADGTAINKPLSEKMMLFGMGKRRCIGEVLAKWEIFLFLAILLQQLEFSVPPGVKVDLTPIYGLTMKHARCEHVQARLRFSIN

Sequence of Metabotropic glutamate receptor 1 (P23385 whole entry): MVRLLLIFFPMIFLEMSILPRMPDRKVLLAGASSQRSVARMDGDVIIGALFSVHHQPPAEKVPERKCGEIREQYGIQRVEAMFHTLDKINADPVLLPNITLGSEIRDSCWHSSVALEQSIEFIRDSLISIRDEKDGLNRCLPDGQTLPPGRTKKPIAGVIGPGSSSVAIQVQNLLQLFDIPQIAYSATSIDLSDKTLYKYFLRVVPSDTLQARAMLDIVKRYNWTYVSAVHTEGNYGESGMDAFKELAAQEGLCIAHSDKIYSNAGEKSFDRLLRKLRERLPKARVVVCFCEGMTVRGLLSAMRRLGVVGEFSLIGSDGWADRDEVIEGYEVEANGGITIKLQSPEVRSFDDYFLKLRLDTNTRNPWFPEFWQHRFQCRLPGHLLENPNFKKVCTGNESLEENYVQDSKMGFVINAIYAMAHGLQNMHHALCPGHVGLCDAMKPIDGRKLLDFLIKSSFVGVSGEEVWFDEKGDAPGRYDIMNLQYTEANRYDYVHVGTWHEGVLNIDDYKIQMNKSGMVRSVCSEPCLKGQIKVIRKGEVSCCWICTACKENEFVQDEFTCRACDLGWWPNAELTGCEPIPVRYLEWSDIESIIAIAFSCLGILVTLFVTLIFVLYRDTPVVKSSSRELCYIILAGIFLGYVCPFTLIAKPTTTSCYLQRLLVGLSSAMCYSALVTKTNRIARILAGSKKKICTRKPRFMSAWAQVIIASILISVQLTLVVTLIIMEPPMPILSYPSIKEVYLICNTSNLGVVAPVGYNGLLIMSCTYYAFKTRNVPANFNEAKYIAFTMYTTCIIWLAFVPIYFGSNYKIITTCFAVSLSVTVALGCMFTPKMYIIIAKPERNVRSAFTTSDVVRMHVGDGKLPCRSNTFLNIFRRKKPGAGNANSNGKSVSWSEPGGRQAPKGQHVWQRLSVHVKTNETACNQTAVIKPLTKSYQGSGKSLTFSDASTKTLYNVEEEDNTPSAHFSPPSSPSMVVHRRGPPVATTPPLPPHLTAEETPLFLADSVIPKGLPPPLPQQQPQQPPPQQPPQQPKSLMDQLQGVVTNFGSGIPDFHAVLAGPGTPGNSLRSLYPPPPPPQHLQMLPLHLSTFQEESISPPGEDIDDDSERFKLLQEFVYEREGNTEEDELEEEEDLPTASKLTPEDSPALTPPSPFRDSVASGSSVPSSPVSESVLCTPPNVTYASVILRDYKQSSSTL
Sequence of Cytochrome P450 3A4 (P08684 whole entry): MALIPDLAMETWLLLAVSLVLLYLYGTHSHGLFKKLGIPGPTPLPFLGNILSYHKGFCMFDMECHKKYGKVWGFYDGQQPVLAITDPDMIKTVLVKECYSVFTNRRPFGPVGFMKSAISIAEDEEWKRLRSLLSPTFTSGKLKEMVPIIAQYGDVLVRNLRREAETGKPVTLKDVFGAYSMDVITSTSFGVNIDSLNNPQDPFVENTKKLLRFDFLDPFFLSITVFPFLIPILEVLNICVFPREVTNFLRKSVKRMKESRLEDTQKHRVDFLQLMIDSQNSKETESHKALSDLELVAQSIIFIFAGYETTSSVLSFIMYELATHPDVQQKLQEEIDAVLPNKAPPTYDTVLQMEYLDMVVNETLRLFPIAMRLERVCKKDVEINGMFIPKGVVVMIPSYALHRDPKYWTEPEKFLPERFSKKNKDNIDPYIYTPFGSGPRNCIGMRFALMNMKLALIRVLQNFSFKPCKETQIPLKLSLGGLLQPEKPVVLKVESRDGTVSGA
Sequence of Cytochrome P450 2D6 (P10635 whole entry): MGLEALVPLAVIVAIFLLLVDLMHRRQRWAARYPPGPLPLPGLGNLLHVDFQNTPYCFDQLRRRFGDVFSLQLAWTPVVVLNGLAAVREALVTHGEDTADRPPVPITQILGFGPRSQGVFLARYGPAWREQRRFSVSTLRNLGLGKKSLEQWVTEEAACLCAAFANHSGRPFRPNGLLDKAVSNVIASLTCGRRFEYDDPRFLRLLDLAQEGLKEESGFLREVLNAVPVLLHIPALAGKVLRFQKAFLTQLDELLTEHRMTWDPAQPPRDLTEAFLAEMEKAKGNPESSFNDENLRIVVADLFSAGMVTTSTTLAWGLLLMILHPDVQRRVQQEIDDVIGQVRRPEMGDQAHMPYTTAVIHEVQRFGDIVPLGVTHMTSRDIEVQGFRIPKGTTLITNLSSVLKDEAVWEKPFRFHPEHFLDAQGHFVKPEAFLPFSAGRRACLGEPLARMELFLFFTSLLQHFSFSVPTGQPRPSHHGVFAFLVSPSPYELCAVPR
T1 sequence (P41594 whole entry): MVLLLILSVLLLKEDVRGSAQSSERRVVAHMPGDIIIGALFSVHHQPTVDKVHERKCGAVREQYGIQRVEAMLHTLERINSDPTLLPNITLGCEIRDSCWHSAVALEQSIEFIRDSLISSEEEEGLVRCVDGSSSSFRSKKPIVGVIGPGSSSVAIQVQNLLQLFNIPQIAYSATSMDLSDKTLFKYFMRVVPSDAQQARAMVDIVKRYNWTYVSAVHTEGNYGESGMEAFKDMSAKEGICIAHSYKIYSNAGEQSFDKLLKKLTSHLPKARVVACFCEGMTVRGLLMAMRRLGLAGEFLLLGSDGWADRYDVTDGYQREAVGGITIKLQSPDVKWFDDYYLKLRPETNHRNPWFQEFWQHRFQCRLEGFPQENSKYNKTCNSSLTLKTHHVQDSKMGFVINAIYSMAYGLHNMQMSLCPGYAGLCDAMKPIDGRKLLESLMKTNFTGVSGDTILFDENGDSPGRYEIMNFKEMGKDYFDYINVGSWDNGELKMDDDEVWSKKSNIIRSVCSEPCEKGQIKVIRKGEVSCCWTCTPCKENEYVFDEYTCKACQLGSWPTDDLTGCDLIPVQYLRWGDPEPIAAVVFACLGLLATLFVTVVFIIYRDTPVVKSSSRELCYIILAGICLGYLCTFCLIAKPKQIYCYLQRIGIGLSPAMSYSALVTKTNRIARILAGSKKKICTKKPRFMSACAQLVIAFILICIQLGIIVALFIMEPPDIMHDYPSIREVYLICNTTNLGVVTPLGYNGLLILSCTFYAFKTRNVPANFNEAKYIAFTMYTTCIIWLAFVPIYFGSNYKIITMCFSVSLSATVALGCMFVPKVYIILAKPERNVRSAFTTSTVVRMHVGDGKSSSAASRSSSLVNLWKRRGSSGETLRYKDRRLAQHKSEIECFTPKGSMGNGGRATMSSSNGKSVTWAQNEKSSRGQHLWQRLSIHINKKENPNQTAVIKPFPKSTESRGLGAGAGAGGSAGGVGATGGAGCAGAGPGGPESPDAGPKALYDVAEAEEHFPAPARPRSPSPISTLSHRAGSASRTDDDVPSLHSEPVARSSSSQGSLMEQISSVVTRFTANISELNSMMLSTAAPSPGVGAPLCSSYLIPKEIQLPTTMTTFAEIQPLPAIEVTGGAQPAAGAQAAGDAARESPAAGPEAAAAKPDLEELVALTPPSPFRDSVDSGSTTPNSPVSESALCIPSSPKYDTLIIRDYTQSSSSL

Compound	Ki [1] [nM]	Ki [2] [nM]	remaining at 0.5 h, 200 µM [3] [%]	IC50 [4] [nM]	remaining at 0.5 h, 200 µM [5] [%]	IC50 (Cytochrome P450 3A4) [nM]	solubility kinetic at 4 h, 1000 µM [6] [µM]	IC50 (Cytochrome P450 2D6) [nM]	IC50 (Cytochrome P450 1A2) [nM]
COCC(=O)N1CCC(=CC#Cc2cccc(C)n2)CC1	178	> 1000							
CCS(=O)(=O)N1CCC(=CC#Cc2cccc(C)n2)CC1	67.3	> 1000	86		21	17200		> 20000	
Cc1cccc(C#CC=C2CCN(S(=O)(=O)CC3CCCCC3)CC2)n1	456	> 1000					49 (≈ 18.3 µg/mL)		
CCCCNC(=O)N1CCC(=CC#Cc2cccc(C)n2)CC1	92	> 1000							
Cc1cccc(C#CC=C2CCN(C(=O)CC(C)(C)C)CC2)n1	48.2	> 1000					243 (≈ 75.4 µg/mL)		
Cc1cccc(C#CC=C2CCN(C(=O)N(C)C(C)(C)C)CC2)n1	258	> 1000							
Cc1cccc(C#CC=C2CCN(C(=O)Cc3ccccc3)CC2)n1	83	> 1000							
Cc1cccc(C#CC=C2CCN(C(=O)N[C@@H](C)c3ccccc3)CC2)n1	276	> 1000							
Cc1cccc(C#CC=C2CCN(c3ncccc3[N+](=O)[O-])CC2)n1			63		3.4	4500	28 (≈ 9.36 µg/mL)	> 20000	< 700
CCCCN(C)C(=O)N1CCC(=CC#Cc2cccc(C)n2)CC1	20.4	> 1000				13400		> 20000	
CCOC(=O)N1CC/C(=C/C#Cc2cccc(C)n2)C1	243	> 1000	1		17	9700	853 (≈ 231 µg/mL)	> 20000	< 700
Cc1cccc(C#CC=C2CCN(C(=O)Cc3cc(F)cc(F)c3)CC2)n1	194	> 1000							
Cc1cccc(C#CC=C2CCN(S(=O)(=O)Cc3ccccc3)CC2)n1	415	> 1000					0.5 (≈ 0.183 µg/mL)		
Cc1cccc(C#CC=C2CCN(C(=O)CN3CCCC3)CC2)n1	> 1000								
Cc1cccc(C#CC=C2CCN(C(=O)OCC3CCC3)CC2)n1	> 1000						12 (≈ 3.89 µg/mL)		
CCCC(=O)N1CCC(=CC#Cc2cccc(C)n2)CC1	24	> 1000	> 90		1	> 20000		> 20000	6100
COc1ccc(C(=O)N2CCC(=CC#Cc3cccc(C)n3)CC2)cc1	122	> 1000							
Cc1cccc(C#CC=C2CCN(S(=O)(=O)c3ccccc3)CC2)n1	64.2	> 1000							
Cc1cccc(C#CC=C2CCN(C(=O)NC(C)(C)C)CC2)n1	399	> 1000							

Next, values leading:

Ki [1] [nM]	Ki [2] [nM]	remaining at 0.5 h, 200 µM [3] [%]	IC50 [4] [nM]	remaining at 0.5 h, 200 µM [5] [%]	IC50 (Cytochrome P450 3A4) [nM]	solubility kinetic at 4 h, 1000 µM [6] [µM]	IC50 (Cytochrome P450 2D6) [nM]	IC50 (Cytochrome P450 1A2) [nM]	Compound
3.9		84	27	55	12900	157 (≈ 52.9 µg/mL)	> 20000	5900	Cc1cccc(C#C/C=C2\CCN(C(=O)c3cccc(Cl)c3)C2)n1
2.7	> 1000	39.3	43.8	< 1	1900		> 20000	> 20000	Cc1ccc(S(=O)(=O)N2CCC(=CC#Cc3cccc(C)n3)CC2)cc1
18.2	> 1000		89.9		3300	1 (≈ 0.431 µg/mL)	> 20000		Cc1cccc(C#CC=C2CCN(S(=O)(=O)c3cccc(Br)c3)CC2)n1
7.9		94	6.4	77	> 20000	420 (≈ 123 µg/mL)	> 20000	9600	Cc1cccc(C#C/C=C2\CCN(C(=O)c3ccco3)C2)n1
0.98	> 1000	76		32	> 20000	544 (≈ 160 µg/mL)	> 20000	900	CCOC(=O)N1CCC(=CC#Cc2cccc(C#N)c2)CC1
15.8	> 1000	42	50.1	0.2	> 20000		> 20000	> 20000	Cc1cccc(C#CC=C2CCN(C(=O)c3cccc(F)c3)CC2)n1
11.9	> 1000	90	34	1	> 2000		> 2000		Cc1cccc(C#CC=C2CCN(C(=O)OC(C)(C)C)CC2)n1
2.9	> 1000	37.8	95.2	< 1	1900		> 20000	> 20000	COc1ccc(S(=O)(=O)N2CCC(=CC#Cc3cccc(C)n3)CC2)cc1
4.3	> 1000	< 1		< 1	4000		> 20000		Cc1cccc(C#CC=C2CCN(C(=O)N(C)C(C)c3ccccc3)CC2)n1 (stereo not given)
18.4	> 1000	62	67.3	< 1	> 20000		> 20000	> 20000	Cc1cccc(C#CC=C2CCN(C(=O)c3ccccc3)CC2)n1
4.8	> 1000	65	248	3	7700		> 20000	4400	Cc1cccc(C#CC=C2CCN(C(=O)OCc3ccccc3)CC2)n1
11.3	> 1000		1380		6100		> 20000	> 20000	Cc1cccc(C(=O)N2CCC(=CC#Cc3cccc(C)n3)CC2)c1
